Measured values published in ChEMBL document CHEMBL2062365, “Suppressive effects of coumarins from Mammea siamensis on inducible nitric oxide synthase expression in RAW264.7 cells” (Bioorg Med Chem, 2012).

Experiments:
RAW264.7 [1] = assay: Antiinflammatory activity in mouse RAW264.7 cells assessed as inhibition of LPS-induced NO production relative to control; assay type: functional, cell-based
In short: (§1)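 RAW264.7 cells (DMEM, 10% FBS, 37 °C, 5% CO2) seeded at 2.5 × 10^5 cells/well. After 6 h, nonadherent cells were washed off. Adherent cells were exposed to test compound for 10 min, then to LPS (E. coli 055:B5, final 10 µg/mL) for 18 h. Supernatant nitrite was measured by Griess reaction. Inhibition % = (A−B)/(A−C)×100, with C as the no-LPS control. IC50 was read graphically; N = 4, mean ± SEM. CAPE was the reference.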

RAW264.7 [2] = assay: Antiinflammatory activity in mouse RAW264.7 cells assessed as inhibition of LPS-induced NO production at 30 uM relative to control; assay type: functional; in short: as §1

IC50 (RAW264.7 [1]): 17 µM
Structure (SMILES): Oc1c2ccccc2c2c3c(cccc13)N=N2 [SP-600125]
inhibition at 30 µM (RAW264.7 [2]): 74.6%
